# Reference: ChEMBL document CHEMBL1141410, “Eremophilane-type sesquiterpene derivatives from the roots of Ligularia lapathifolia” (J Nat Prod, 2007)
# Experiments:
# Type in all cases: cell-based
# [1] = Cytotoxicity against human MGC803 cells after 48 hrs by MTT colorimetric assay; conditions: MGC-803, 48 h
# In short: (§1)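 Cells maintained in RPMI-1640 with 10% heat-inactivated FBS, penicillin and streptomycin at 37 °C, 5% CO2; exponentially growing cells seeded at 1 × 10^5 cells/mL, treated after 24 h at 0.1–100 or 0.15–150 mg/L, six replicate wells per point. After 48 h, MTT added for 4 h at 37 °C, then 10% SDS–0.01 M HCl overnight; A570 read, cytotoxicity % versus untreated cells.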
# HepG2 = assay: Cytotoxicity against human HEPG2 cells after 48 hrs by MTT colorimetric assay; conditions: HepG2, 48 h; in short: as §1
# CCRF S-180 = assay: Cytotoxicity against mouse S180 cells after 48 hrs by MTT colorimetric assay; conditions: CCRF S-180, 48 h; in short: as §1
Compound,IC50 [1] [µM],IC50 (HepG2) [µM],IC50 (CCRF S-180) [µM]
CO[C@]12C[C@H]3CCC=C4C(=O)O[C@@H](C1=C(C)C(=O)O2)[C@]43C,> 100,12.7,73.1
COC(=O)C1=CCC[C@@H]2CC(C(C)=O)=C[C@]12C,35.4,46.5,19.9
CC1=C2[C@@H]3OC(=O)C4=CCC[C@H](C[C@]2(O)OC1=O)[C@@]43C,> 100,> 100,> 100
CCO[C@]12C[C@H]3CCC=C4C(=O)O[C@@H](C1=C(C)C(=O)O2)[C@]43C,53.9,40.5,36.6
C/C=C(/C)C(=O)OC1CC[C@@H]2CC(=O)C(C(C)C(=O)OC)=C[C@]2(C)C1C(=O)OC (stereo not given in full),> 100,> 100,> 100
